{
  "source": "paper PMC10325562",
  "about": "(Circulation, 2023)",
  "key": {"[1]": {"experiment": "Study-003 safety and tolerability", "type": "in vivo, human"}, "monkeys": {"system": "monkeys", "experiment": "Safety pharmacology and 1-month repeat-dose toxicity studies, monkeys", "type": "in vivo", "settings": "safety pharmacology and 1-month repeat-dose toxicity"}, "PCSK9 in human plasma": {"molecular_target": "PCSK9 in human plasma (Homo sapiens, UniProt Q8NBP7)", "sequence (Q8NBP7 153-692)": "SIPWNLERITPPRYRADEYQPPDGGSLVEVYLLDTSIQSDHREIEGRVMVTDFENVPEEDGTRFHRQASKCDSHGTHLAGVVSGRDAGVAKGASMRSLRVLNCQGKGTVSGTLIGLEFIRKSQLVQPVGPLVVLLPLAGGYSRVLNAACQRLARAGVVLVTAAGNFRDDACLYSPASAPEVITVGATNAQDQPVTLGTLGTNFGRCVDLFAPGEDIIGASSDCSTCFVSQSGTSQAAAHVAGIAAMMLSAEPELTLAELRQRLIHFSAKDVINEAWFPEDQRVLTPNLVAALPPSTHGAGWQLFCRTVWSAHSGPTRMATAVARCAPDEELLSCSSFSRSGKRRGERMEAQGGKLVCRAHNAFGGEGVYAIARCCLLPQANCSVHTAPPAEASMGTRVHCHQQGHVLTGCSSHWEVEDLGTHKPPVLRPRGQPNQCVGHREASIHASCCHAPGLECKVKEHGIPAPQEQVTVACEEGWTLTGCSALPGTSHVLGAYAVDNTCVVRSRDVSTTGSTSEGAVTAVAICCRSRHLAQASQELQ", "experiment": "In vitro titration of PCSK9 in human plasma", "type": "binding", "how_it_was_run": "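Pooled EDTA-anticoagulated plasma (human, n=20 donors; or cynomolgus monkey) spiked with test compound at 0, 0.3, 1, 3, 5, 10, 50, 100, 500 and 1000 nM, from 0.1 mM DMSO stocks. Incubated 30 min at 25°C. Target engagement measured on 50 μL aliquots by affinity capture, enzymatic digestion and LC-MS/MS.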"}, "[2]": {"experiment": "Passive permeability in MDCKII cells", "settings": "MDCK, pH 7.4"}, "[3]": {"experiment": "Study-003 multiple oral dose plasma pharmacokinetics", "type": "in vivo, human", "settings": "for Accumulation ratio (Day 14/Day 1) AUC0-24 / Accumulation ratio (Day 14/Day 1) C24 / Accumulation ratio (Day 14/Day 1) Cmax: (90% CI); for level at time molar at 24 h: both, plasma, po; for level at time molar at 24 h / AUC(0-t) / Cmax / Tmax / half-life: human; for AUC(0-t) / Cmax / Tmax / half-life: in vivo"}, "[4]": {"experiment": "Oral bioavailability in cynomolgus monkeys with permeation enhancer", "type": "in vivo", "settings": "formulated with an established PE"}, "[5]": {"experiment": "Standard genotoxicity/mutagenicity assessments"}, "[6]": {"experiment": "Study-001 single oral dose plasma pharmacokinetics", "type": "in vivo, human", "settings": "200 mg single dose"}, "Solubility": {"experiment": "Solubility", "type": "physicochemical"}, "rats": {"system": "rats", "experiment": "Safety pharmacology and 1-month repeat-dose toxicity studies, rats", "type": "in vivo", "settings": "safety pharmacology and 1-month repeat-dose toxicity"}, "[7]": {"experiment": "Study-001 safety and tolerability", "type": "in vivo, human", "how_it_was_run": "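Single-center, randomized, double-blind, placebo-controlled, single-ascending oral dose study in healthy males aged 18–50. The test compound was given alone, with Labrasol or with sodium caprate. Dosing was fasted except one group after a high-fat breakfast. Escalations were ≥4 days apart, with ≥7-day washout per participant and safety review through ≥24 h. Monitoring covered AEs, physical exam, laboratory safety, 12-lead ECG and vital signs.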"}, "[8]": {"settings": "10 mg once daily 30 min post-meal + 360 mg sodium caprate, n=6"}, "[9]": {"settings": "10 mg once daily fasted + 360 mg sodium caprate, n=8"}, "[10]": {"settings": "20 mg once daily fasted + 360 mg sodium caprate, n=9"}},
  "note": "Entries after “also recorded” stand apart in the source; their conditions may differ. Where two headings read alike, the source gives them in different places.",
  "data": [
    {"compound": "COc1ccc(C[C@@H]2NC(=O)[C@H]([C@@H](C)O)NC(=O)[C@@H]3[C@@H]4CCN3C(=O)[C@@H]3Cc5cn(c6ccc(F)cc56)CCCCCCN(Cc5ccc(cc5)CCNC(=O)[C@]5(C)CCCN5C2=O)C(=O)CCC(=O)N[C@@H](C)C(=O)N[C@H](CNC(=O)CCCCC[N+](C)(C)C)C(=O)N[C@@H](Cc2cccc(c2)CNC(=O)CO4)C(=O)N3)cc1", "note": "[MK-0616]", "values": [
      {"measurement": "Deaths or serious AEs", "setting": "[1]; Study-003", "value": "No deaths or serious AEs"},
      {"measurement": "Tolerability", "setting": "[1]; Study-003, 14 days of daily oral dosing", "value": "generally well tolerated"},
      {"measurement": "Drug-related AE: dizziness", "setting": "[1]; Study-003, n=1", "value": 3.2, "unit": "%"},
      {"measurement": "Drug-related AE: dry mouth", "setting": "[1]; Study-003, n=1", "value": 3.2, "unit": "%"},
      {"measurement": "Drug-related AE: dyspepsia", "setting": "[1]; Study-003, n=1", "value": 3.2, "unit": "%"},
      {"measurement": "Drug-related AE: flushing", "setting": "[1]; Study-003, n=1", "value": 3.2, "unit": "%"},
      {"measurement": "Drug-related AE: hunger", "setting": "[1]; Study-003, n=1", "value": 3.2, "unit": "%"},
      {"measurement": "Drug-related AE: insomnia", "setting": "[1]; Study-003, n=1", "value": 3.2, "unit": "%"},
      {"measurement": "Drug-related AE: gastroesophageal reflux disease", "setting": "[1]; Study-003, n=2", "value": 6.5, "unit": "%"},
      {"measurement": "Participants with 1 or more drug-related AEs", "setting": "[1]; Study-003, n=7 of 31", "value": 22.6, "unit": "%"},
      {"measurement": "Participants with 1 or more AEs", "setting": "[1]; Study-003, n=21 of n=31 administered MK-0616", "value": 67.7, "unit": "%"},
      {"measurement": "Tolerability", "setting": "monkeys", "value": "well tolerated"},
      {"measurement": "IC50", "setting": "PCSK9 in human plasma", "value": 2.5, "unit": "nM"},
      {"measurement": "Papp", "setting": "[2]", "value": 0.71, "unit": "×10⁻⁶ cm/s"},
      {"measurement": "Accumulation ratio (Day 14/Day 1) AUC0-24", "setting": "[3]; [8]", "value": "1.90 (1.42, 2.55) h•nmol/L"},
      {"measurement": "Accumulation ratio (Day 14/Day 1) C24", "setting": "[3]; [8]", "value": "2.01 (1.51, 2.67) nmol/L"},
      {"measurement": "Accumulation ratio (Day 14/Day 1) Cmax", "setting": "[3]; [8]", "value": "1.60 (1.17, 2.21) nmol/L"},
      {"measurement": "Accumulation ratio (Day 14/Day 1) AUC0-24", "setting": "[3]; [9]", "value": "1.46 (1.13, 1.88) h•nmol/L"},
      {"measurement": "Accumulation ratio (Day 14/Day 1) C24", "setting": "[3]; [9]", "value": "1.32 (1.03, 1.70) nmol/L"},
      {"measurement": "Accumulation ratio (Day 14/Day 1) Cmax", "setting": "[3]; [9]", "value": "1.51 (1.15, 1.99) nmol/L"},
      {"measurement": "Delay of Day 14 Tmax by low-fat breakfast 30 minutes prior to dose", "setting": "[3]; 10 mg vs same dose fasting", "value": "approximately 6 hours"},
      {"measurement": "Accumulation ratio (Day 14/Day 1) AUC0-24", "setting": "[3]; [10]", "value": "1.97 (1.54, 2.54) h•nmol/L"},
      {"measurement": "Accumulation ratio (Day 14/Day 1) C24", "setting": "[3]; [10]", "value": "1.81 (1.42, 2.31) nmol/L"},
      {"measurement": "Accumulation ratio (Day 14/Day 1) Cmax", "setting": "[3]; [10]", "value": "2.04 (1.56, 2.68) nmol/L"},
      {"measurement": "Plasma accumulation", "setting": "[3]; all doses evaluated in Study-003", "value": "approximately 2 fold"},
      {"measurement": "level at time molar at 24 h", "setting": "[3]; 20 mg once daily, C24, Day 14, 20 mg once daily fasted + 360 mg sodium caprate, n=9, footnote: median (min, max)", "value": 11.1, "unit": "nM"},
      {"measurement": "level at time molar at 24 h", "setting": "[3]; 20 mg, C24, Day 1, 20 mg once daily fasted + 360 mg sodium caprate, n=9, geometric mean (95% CI)", "value": 6.13, "unit": "nM"},
      {"measurement": "AUC(0-t)", "setting": "[3]; AUC0-24, Day 1, 20 mg once daily fasted + 360 mg sodium caprate, statin-treated, n=9, geometric mean (95% CI)", "value": 0.142, "unit": "µM·h"},
      {"measurement": "AUC(0-t)", "setting": "[3]; AUC0-24, Day 14, 20 mg once daily fasted + 360 mg sodium caprate, n=9, geometric mean (95% CI)", "value": 0.28, "unit": "µM·h"},
      {"measurement": "Cmax", "setting": "[3]; Day 1, 20 mg once daily fasted + 360 mg sodium caprate, n=9, geometric mean (95% CI)", "value": 7.87, "unit": "nM"},
      {"measurement": "Cmax", "setting": "[3]; Day 14, 20 mg once daily fasted + 360 mg sodium caprate, n=9, geometric mean (95% CI)", "value": 16.1, "unit": "nM"},
      {"measurement": "Tmax", "setting": "[3]; Day 14, all fasted doses", "value": "< 2", "unit": "h"},
      {"measurement": "Tmax", "setting": "[3]; Day 14, 20 mg once daily fasted + 360 mg sodium caprate, n=9, median (min, max)", "value": 1.8, "unit": "h"},
      {"measurement": "half-life", "setting": "[3]; t1/2, Day 14, 20 mg once daily fasted + 360 mg sodium caprate, n=9, geometric mean (% geometric CV)", "value": 244, "unit": "h"},
      {"measurement": "half-life", "setting": "[3]; t1/2, range, Day 14, across dose regimens", "value": "178 to 244", "unit": "h"},
      {"measurement": "Time to steady state", "setting": "[3]; once daily dosing, all dosing regimens", "value": "by the end of the first week; also recorded: after 1 week"},
      {"measurement": "Oral bioavailability", "setting": "[4]", "value": "demonstrated oral bioavailability"},
      {"measurement": "Genotoxicity / mutagenicity", "setting": "[5]", "value": "not genotoxic or mutagenic"},
      {"measurement": "Fold lower Cmax in the absence of 1,800 mg Labrasol vs same dose in the PE", "setting": "[6]", "value": "> 5", "unit": "fold"},
      {"measurement": "solubility", "setting": "Solubility", "value": 7800, "unit": "µg/mL"},
      {"measurement": "solubility", "setting": "Solubility; pH 7", "value": "> 7000", "unit": "µg/mL"},
      {"measurement": "Tolerability", "setting": "rats", "value": "well tolerated"},
      {"measurement": "Deaths or serious AEs", "setting": "[7]; Study-001", "value": "No deaths or serious AEs"},
      {"measurement": "Participants with ≥1 AE", "setting": "[7]; Study-001, n=28 of n=51 administered MK-0616", "value": 54.9, "unit": "%"},
      {"measurement": "Tolerability", "setting": "[7]; Study-001, single-dose oral administration", "value": "generally well tolerated"}
    ]}
  ]
}
